Source: PubChem
Shown are actives, neighbours in structure and some others; about 4.6% of the full set was active somewhere.
NALP1 yeast inh: blocks the NALP1 inflammasome reconstituted in yeast; S. cerevisiae NALP1/ASC/caspase-1 growth, X-gal OD620, 72 h; inhibition, % at 10 µM; 280,000 tested, 0.61% active; AID 2071; in the data active means inhibition mostly above about 24%, no sharp cut-off; inactive means mostly below about 32%
Arrestin-AP2 inh: human beta-arrestin and AP2 interaction inhibition. 340,000 tested, 0.31% active. inhibition, % at 10 µM. FITC-arrestin peptide / GST-AP2 beads, flow cytometry; AP2 beta2 appendage carries R879A mutation;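 active means inhibition above a set limit, near 3 SD of compounds lacking own fluorescence, cut at about 54% in these data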;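 further: plate controls were DMSO wells for no effect and 5 µM unlabelled arrestin peptide for full effect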
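Assay system: GST-AP2 R879A bound to glutathione beads, E. coli-expressed; Medium: PBS with 0.05% Tween 20 and 0.1% BSA; Also added: fluorescein-tagged arrestin peptide at 50 nM final; Timing: 12 min plus 1 h, RT; Measured by: flow cytometry, FL1 (488/535 nm); Evaluation: percent drop in bead-associated FITC signal.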
NALP3 yeast inh: blocks the NALP3 inflammasome reconstituted in yeast | 330,000 tested, 0.39% active | Yeast reconstituted NLRP3/ASC/caspase-1, beta-gal luminescence, 24 h | inhibition, % at 10 µM | AID 2825;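 active means inhibition of 50% or more; inactive means inhibition below 50%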;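 further: plate controls were induced DMSO wells for no effect and uninduced yeast grown without galactose for full effect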
Pemphigus Ab inh: blocks pemphigus antibody binding to human desmoglein-3. P32926. DSG3-coupled beads, scFv-anti-DSG3-GFP binding, flow cytometry; hits give low values. binding (percent of control), % at 10 µM. 310,000 tested, 0.48% active;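 active means binding more than 3 SD below its plate's average and above zero; inconclusive means below that plate limit but binding exactly zero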;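 further: hits lower antibody fragment binding to DSG3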
Target sequence (P32926 whole entry, looked up, the tested form may be a part): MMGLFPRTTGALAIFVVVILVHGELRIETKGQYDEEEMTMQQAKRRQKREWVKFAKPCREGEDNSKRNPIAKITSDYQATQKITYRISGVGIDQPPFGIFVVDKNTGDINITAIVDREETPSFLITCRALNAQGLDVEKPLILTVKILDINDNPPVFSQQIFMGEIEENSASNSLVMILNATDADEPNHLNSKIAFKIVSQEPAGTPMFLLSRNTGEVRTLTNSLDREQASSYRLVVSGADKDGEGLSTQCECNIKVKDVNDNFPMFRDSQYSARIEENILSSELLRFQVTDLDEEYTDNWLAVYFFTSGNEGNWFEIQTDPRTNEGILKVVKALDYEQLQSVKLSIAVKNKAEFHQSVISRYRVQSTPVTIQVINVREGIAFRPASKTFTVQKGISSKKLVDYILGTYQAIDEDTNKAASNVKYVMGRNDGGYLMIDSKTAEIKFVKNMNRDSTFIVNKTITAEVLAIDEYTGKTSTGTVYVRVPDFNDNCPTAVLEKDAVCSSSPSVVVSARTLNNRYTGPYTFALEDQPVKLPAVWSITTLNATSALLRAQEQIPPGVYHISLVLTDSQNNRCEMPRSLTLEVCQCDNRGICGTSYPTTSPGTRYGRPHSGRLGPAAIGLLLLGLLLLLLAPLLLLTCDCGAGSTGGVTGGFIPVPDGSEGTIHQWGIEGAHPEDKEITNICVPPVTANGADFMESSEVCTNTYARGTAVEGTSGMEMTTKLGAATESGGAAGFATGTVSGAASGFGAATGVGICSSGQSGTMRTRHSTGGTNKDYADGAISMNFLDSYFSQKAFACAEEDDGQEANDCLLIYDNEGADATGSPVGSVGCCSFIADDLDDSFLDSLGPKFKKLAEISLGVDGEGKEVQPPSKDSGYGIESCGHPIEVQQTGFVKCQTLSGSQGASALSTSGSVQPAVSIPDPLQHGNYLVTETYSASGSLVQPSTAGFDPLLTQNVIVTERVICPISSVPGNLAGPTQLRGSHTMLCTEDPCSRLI
PolyA inhibitor: inhibitors of polyadenylation in S. cerevisiae. 300,000 tested, 0.02% active. S. cerevisiae SKY197-pL101 polyadenylation reporter, beta-gal luminescence; efflux-impaired pdr1/pdr3 knockout yeast; score 100 = 6 SD above DMSO. activity score, % at 12 µM;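 active means lowest replicate activity score at least 50, where 100 means six control SD above control mean; inconclusive means lowest score under 50 but half or more replicates reach 50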;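 further: yeast exposed to compound for 9 h at 30 °C; higher score means more reporter readthrough which indicates perturbed polyadenylation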
ALR H2O2 inh: blocks human ALR sulfhydryl oxidase activity; P55789; purified ALR, DTT oxidation, H2O2 HRP-luminol luminescence; inhibition, % (no concentration beside the values); 290,000 tested, 3.8% active;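 active means mean replicate inhibition above about 79%, with every replicate also reaching it, limit read from the data; inconclusive means only one of the two criteria met; inactive means mean below limit and not every replicate reaching it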
* hit, by the source's call.

How did Cc1ccccc1-c1nc(CS(=O)CC(=O)NCc2ccc3c(c2)OCO3)c(C)o1 (stereo not given) do in these assays?
NALP1 yeast inh: 18; Arrestin-AP2 inh: 0; NALP3 yeast inh: 4; Pemphigus Ab inh: 102; PolyA inhibitor: 1; ALR H2O2 inh: 98*

What do the screens show for `Cc1cccc(N2CCN(C(=O)c3cc(S(=O)(=O)N4CCOCC4)cn3C)CC2C)c1` (stereo not given)?
NALP1 yeast inh: -12; Arrestin-AP2 inh: 21; NALP3 yeast inh: -1; Pemphigus Ab inh: 104; PolyA inhibitor: -1; ALR H2O2 inh: 15

How did O=C(COC(=O)c1cc[n+]([O-])cc1)Nc1ccc(Br)cc1 do in these assays?
Arrestin-AP2 inh: -13; NALP3 yeast inh: 21; Pemphigus Ab inh: 101; ALR H2O2 inh: -1

What do the screens show for `CC1CCc2cc(F)cc3c(=O)c(C(=O)O)cn1c23` (stereo not given)?
NALP1 yeast inh: 102*; Arrestin-AP2 inh: 8; NALP3 yeast inh: 11; Pemphigus Ab inh: 114; PolyA inhibitor: 14

Results for O=C(CCN1C(=O)/C(=C/c2ccc(F)cc2)SC1=S)NNC(=O)c1cccnc1 ?
NALP1 yeast inh: 2; Arrestin-AP2 inh: 3; NALP3 yeast inh: 2; Pemphigus Ab inh: 88*; PolyA inhibitor: 11; ALR H2O2 inh: -1

What do the screens show for `Cc1cccc(OC(=O)NCCOC(=O)N(O)c2ccc(Cl)cc2)c1`?
NALP1 yeast inh: 26; Arrestin-AP2 inh: 2; NALP3 yeast inh: 4; Pemphigus Ab inh: -26*; PolyA inhibitor: 18; ALR H2O2 inh: 3

How did Cc1ccc(C)c(-n2c(-c3csc(C)c3C)n[nH]c2=S)c1 do in these assays?
NALP1 yeast inh: 23; Arrestin-AP2 inh: 4; NALP3 yeast inh: 16; Pemphigus Ab inh: 101; PolyA inhibitor: -23; ALR H2O2 inh: 89*

How did O=C1/C(=C/c2ccccc2)CCc2ccc(Cl)nc21 do in these assays?
Arrestin-AP2 inh: -7

What do the screens show for `CCCCOc1ccc(C(=O)NCC(=O)NCCOc2ccccc2OC)cc1`?
Arrestin-AP2 inh: 2; NALP3 yeast inh: -1; Pemphigus Ab inh: 99; ALR H2O2 inh: -1

How did CCOc1ccc(CCNC(=O)Cn2ncn3nc(-c4ccc(OC)cc4)cc3c2=O)cc1OCC do in these assays?
NALP1 yeast inh: 14; Arrestin-AP2 inh: -10; NALP3 yeast inh: -15; Pemphigus Ab inh: 101; PolyA inhibitor: -1; ALR H2O2 inh: -15

Results for CSc1ccc(CN2CCC(CO)(Cc3ccc(Cl)cc3)CC2)cc1 ?
NALP1 yeast inh: 28*; Arrestin-AP2 inh: 5; NALP3 yeast inh: 31; Pemphigus Ab inh: 101; PolyA inhibitor: -10; ALR H2O2 inh: -4

How did Nn1c(SCC(=O)Nc2ccc(OC(F)F)cc2)nnc(Cc2ccccc2)c1=O do in these assays?
Arrestin-AP2 inh: -6; NALP3 yeast inh: 15; Pemphigus Ab inh: 90; PolyA inhibitor: -1; ALR H2O2 inh: 98*

Results for O=c1[nH]ncc(N/N=C\c2ccc(O)cc2O)c1Cl ?
NALP1 yeast inh: -9; Arrestin-AP2 inh: -11; NALP3 yeast inh: 23; Pemphigus Ab inh: 92; PolyA inhibitor: -9; ALR H2O2 inh: 96*

How did S=C(NC1CC1)N1CCN(c2ccc(Cl)cc2)CC1 do in these assays?
NALP1 yeast inh: -1; Arrestin-AP2 inh: -8; NALP3 yeast inh: 2; Pemphigus Ab inh: 98; PolyA inhibitor: -2; ALR H2O2 inh: 98*

How did O=C(N/N=C/C=C/c1ccccc1)c1ccncc1 do in these assays?
NALP1 yeast inh: 6; Arrestin-AP2 inh: 3; NALP3 yeast inh: 13; Pemphigus Ab inh: 96; PolyA inhibitor: 11; ALR H2O2 inh: -5

What do the screens show for `O=C(O)c1ccc(/C=N/Nc2ccc(C(F)(F)F)cn2)cc1`?
NALP1 yeast inh: 5; Arrestin-AP2 inh: 1; Pemphigus Ab inh: 101; PolyA inhibitor: -3

How did Clc1ccc(-c2nc3ncccn3c2Nc2ccc3c(c2)OCO3)cc1 do in these assays?
NALP1 yeast inh: -9; Arrestin-AP2 inh: 21; NALP3 yeast inh: 19; Pemphigus Ab inh: 107; PolyA inhibitor: 13; ALR H2O2 inh: 0

Results for COc1ccc(N/N=C(/C#N)S(=O)(=O)C(C)(C)C)cc1 ?
NALP1 yeast inh: 9; Arrestin-AP2 inh: -1; NALP3 yeast inh: 25; Pemphigus Ab inh: 114; PolyA inhibitor: -6; ALR H2O2 inh: 98*
